Laboratory results: ChEMBL document CHEMBL1141140, “Antifungal agents. 11. N-substituted derivatives of 1-[(aryl)(4-aryl-1H-pyrrol-3-yl)methyl]-1H-imidazole: synthesis, anti-Candida activity, and QSAR studies” (2005)
≈ marks a conversion by molar mass, not a printed value.

How the values were obtained:
Assay type in all cases: functional
[1] = system: Candida albicans; experiment: Ratio of the in vitro minimal inhibitory to that of bifonazole against Candida albicans (MIC(compound)/MIC(bifonazole))
Method in brief: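 Broth microdilution per NCCLS M27-A2 against 12 Candida albicans strains (AIDS oropharyngeal, HIV vulvovaginitis isolates, ATCC 24433 and 20891, lab strains 3153 and CA2). Inoculum ~10^4 cells/mL in RPMI 1640, pH 7.0; DMSO stocks 6.4 mg/mL, twofold dilutions 0.016–64 μg/mL; read at 24 h, 28 °C, no visible growth. Mean MIC over strains converted to μmol/mL, divided by bifonazole MIC.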

[2] = system: Candida albicans; experiment: In vitro concentration causing 50% inhibition of Candida albicans with percentage of resistant strains %R = 41.6 (MIC > 64 ug/mL) at a range of 0.062-0.125 ug/mL
[3] = system: Candida albicans; experiment: In vitro minimal inhibitory concentration against Candida albicans with percentage of resistant strains %R = 41.6 (MIC > 64 ug/mL) at a range of 0.062-0.125 ug/mL
[4] = system: Candida albicans; experiment: In vitro concentration causing 90% inhibition of Candida albicans with percentage of resistant strains %R = 41.6 (MIC > 64 ug/mL) at a range of 0.062-0.125 ug/mL
[5] = system: Candida albicans; experiment: In vitro minimal inhibitory concentration against Candida albicans with percentage of resistant strains %R = 33.33 (MIC > 64 ug/mL) at a range of 0.125-2 ug/mL
[6] = system: Candida albicans; experiment: In vitro concentration causing 50% inhibition of Candida albicans with percentage of resistant strains %R = 33.33 (MIC > 64 ug/mL) at a range of 0.125-2 ug/mL
[7] = system: Candida albicans; experiment: In vitro concentration causing 90% inhibition of Candida albicans with percentage of resistant strains %R = 33.33 (MIC > 64 ug/mL) at a range of 0.125-2 ug/mL
[8] = system: Candida albicans; experiment: In vitro minimal inhibitory concentration against Candida albicans with percentage of resistant strains %R = 33.33 (MIC > 64 ug/mL) at a range of 0.25-0.5 ug/mL
[9] = system: Candida albicans; experiment: In vitro concentration causing 50% inhibition of Candida albicans with percentage of resistant strains %R = 33.33 (MIC > 64 ug/mL) at a range of 0.25-0.5 ug/mL
[10] = system: Candida albicans; experiment: In vitro concentration causing 90% inhibition of Candida albicans with percentage of resistant strains %R = 33.33 (MIC > 64 ug/mL) at a range of 0.25-0.5 ug/mL
[11] = system: Candida albicans; experiment: In vitro minimal inhibitory concentration against Candida albicans with percentage of resistant strains %R = 41.66 (MIC > 64 ug/mL) at a range of 0.25-4 ug/mL
[12] = system: Candida albicans; experiment: In vitro concentration causing 50% inhibition of Candida albicans with percentage of resistant strains %R = 41.66 (MIC > 64 ug/mL) at a range of 0.25-4 ug/mL
[13] = system: Candida albicans; experiment: In vitro concentration causing 90% inhibition of Candida albicans with percentage of resistant strains %R = 41.66 (MIC > 64 ug/mL) at a range of 0.25-4 ug/mL
[14] = system: Candida albicans; experiment: In vitro minimal inhibitory concentration against Candida albicans with percentage of resistant strains %R = 0 (MIC > 64 ug/mL) at a range of 0.016-0.5 ug/mL
[15] = system: Candida albicans; experiment: In vitro concentration causing 50% inhibition of Candida albicans with percentage of resistant strains %R = 0 (MIC > 64 ug/mL) at a range of 0.016-0.5 ug/mL
[16] = system: Candida albicans; experiment: In vitro concentration causing 90% inhibition of Candida albicans with percentage of resistant strains %R = 0 (MIC > 64 ug/mL) at a range of 0.016-0.5 ug/mL

SMILES | Ratio [1] | also measured
Cc1ccc(C(c2ccn(-c3ccc(Cl)cc3)c2)n2ccnc2)cc1 (stereo unspecified) | 1.1 | –
Fc1ccc(C(c2ccn(-c3ccc(Cl)cc3)c2)n2ccnc2)cc1 (stereo unspecified) | 2.8 | –
Nc1ccc(-c2c[nH]cc2C(c2ccc(Cl)cc2Cl)n2ccnc2)cc1 (stereo unspecified) | 28 | –
Clc1ccc(C(c2ccn(-c3ccc(Cl)cc3)c2)n2ccnc2)cc1 (stereo unspecified) | 7.3 | –
Cn1cc(-c2ccc(Cl)cc2)c(C(c2ccccc2)n2ccnc2)c1 (stereo unspecified) | 0.025 | MIC50 [2]: 0.062 µg/mL (≈ 0.178 µM); MIC [3]: 0.097 µg/mL (≈ 0.279 µM); MIC90 [4]: 0.125 µg/mL (≈ 0.359 µM)
COc1ccc(C(Cc2ccc([N+](=O)[O-])cc2)n2ccnc2)cc1 (stereo unspecified) | 17 | –
COc1ccc(C(Cc2ccc(F)cc2)n2ccnc2)cc1 (stereo unspecified) | 23 | –
CCn1cc(-c2ccc(Cl)c(Cl)c2)c(C(c2ccc(C)cc2)n2ccnc2)c1 (stereo unspecified) | 0.47 | MIC [5]: 2.18 µg/mL (≈ 5.31 µM); MIC50 [6]: 2 µg/mL (≈ 4.87 µM); MIC90 [7]: 2 µg/mL (≈ 4.87 µM)
COc1ccc(C(Cc2cccc(F)c2)n2ccnc2)cc1 (stereo unspecified) | 51 | –
c1ccc(-c2c[nH]cc2C(c2ccc3ccccc3c2)n2ccnc2)cc1 (stereo unspecified) | 3.8 | –
Fc1ccc(-n2ccc(C(c3ccccc3)n3ccnc3)c2)cc1 (stereo unspecified) | 4.1 | –
Clc1ccc(-c2c[nH]cc2C(c2ccc(Cl)cc2Cl)n2ccnc2)cc1 (stereo unspecified) | 0.92 | MIC [8]: 4.2 µg/mL (≈ 10.4 µM); MIC50 [9]: 0.25 µg/mL (≈ 0.621 µM); MIC90 [10]: 0.5 µg/mL (≈ 1.24 µM)
Fc1ccc(C(c2ccn(-c3ccccc3)c2)n2ccnc2)cc1 (stereo unspecified) | 1.8 | –
C=CCn1cc(-c2ccc(Cl)cc2)c(C(c2ccc(Cl)cc2Cl)n2ccnc2)c1 (stereo unspecified) | 0.15 | MIC [5]: 0.73 µg/mL (≈ 1.65 µM); MIC50 [6]: 0.5 µg/mL (≈ 1.13 µM); MIC90 [7]: 2 µg/mL (≈ 4.52 µM)
CCn1cc(-c2ccc(Cl)cc2Cl)c(C(c2ccccc2)n2ccnc2)c1 (stereo unspecified) | 0.33 | MIC [11]: 1.46 µg/mL (≈ 3.68 µM); MIC50 [12]: 1 µg/mL (≈ 2.52 µM); MIC90 [13]: 2 µg/mL (≈ 5.05 µM)
COc1ccc(C(Cc2ccccc2Cl)n2ccnc2)cc1 (stereo unspecified) | 63 | –
Fc1ccc(-n2ccc(C(c3ccc(Cl)cc3)n3ccnc3)c2)cc1 (stereo unspecified) | 2.7 | –
Clc1ccc(C(c2c[nH]cc2-c2ccc(-c3ccccc3)cc2)n2ccnc2)c(Cl)c1 (stereo unspecified) | 4.3 | –
COc1ccc(C(Cc2ccccc2[N+](=O)[O-])n2ccnc2)cc1 (stereo unspecified) | 97 | –
N#Cc1ccc(-c2c[nH]cc2C(c2ccc(Cl)cc2Cl)n2ccnc2)cc1 (stereo unspecified) | 4.3 | –
c1ccc(C(c2ccn(-c3ccccc3)c2)n2ccnc2)cc1 (stereo unspecified) | 2.3 | –
Clc1ccc(-n2ccc(C(c3ccccc3)n3ccnc3)c2)cc1 (stereo unspecified) | 0.7 | –
CSc1ccc(-c2c[nH]cc2C(c2ccc(Cl)cc2Cl)n2ccnc2)cc1 (stereo unspecified) | 2.8 | –
Clc1ccc(-c2cn(CC3CC3)cc2C(c2ccccc2)n2ccnc2)cc1 (stereo unspecified) | 0.025 | MIC [14]: 0.111 µg/mL (≈ 0.286 µM); MIC50 [15]: 0.016 µg/mL (≈ 0.0412 µM); MIC90 [16]: 0.125 µg/mL (≈ 0.322 µM)
CCCn1cc(-c2ccc(Cl)cc2)c(C(c2ccccc2)n2ccnc2)c1 (stereo unspecified) | 0.023 | MIC [14]: 0.096 µg/mL (≈ 0.255 µM); MIC50 [15]: 0.016 µg/mL (≈ 0.0426 µM); MIC90 [16]: 0.032 µg/mL (≈ 0.0851 µM)
